{
  "source": "ChEMBL document CHEMBL1629544",
  "about": "“Inhibitors of strand transfer that prevent integration and inhibit human T-cell leukemia virus type 1 early replication” (Antimicrob Agents Chemother, 2008)",
  "key": {"[1]": {"experiment": "Cytotoxic activity against human PBMC cells", "format": "cell-based", "summary_of_the_method": "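Fresh uninfected PBMCs were cultured with various inhibitor concentrations, including 250, 500 and 1,000 μM, in three experiments per concentration. Cell viability was measured to derive CC50.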"}, "PBMC [2]": {"system": "PBMC", "experiment": "Growth inhibition of human PBMC cells cocultured with irradiated HTLV-1 positive MT2 cells at 50 uM after 7 days", "format": "functional, cell-based", "summary_of_the_method": "(§1)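 PBMCs from HTLV-1-seronegative donors (Ficoll separation) were cocultured 5:1 with 60 Gy-irradiated HTLV-1-positive MT2 cells in RPMI 1640 with 100 U/ml IL-2. Compounds in DMSO were added at onset at final 0, 50, 100 or 250 μM, then at half the initial concentration on days 4, 7 and 10. Cells were counted on days 7, 14 and 21.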"}, "PBMC [3]": {"system": "PBMC", "experiment": "Growth inhibition of human PBMC cells cocultured with irradiated HTLV-1 positive MT2 cells at 100 uM after 7 days", "format": "functional, cell-based", "summary_of_the_method": "as §1"}, "PBMC [4]": {"system": "PBMC", "experiment": "Growth inhibition of human PBMC cells cocultured with irradiated HTLV-1 positive MT2 cells at 250 uM after 7 days", "format": "functional, cell-based", "summary_of_the_method": "as §1"}, "PBMC [5]": {"system": "PBMC", "experiment": "Growth inhibition of human PBMC cells cocultured with irradiated HTLV-1 positive MT2 cells at 50 uM after 14 days", "format": "functional, cell-based", "summary_of_the_method": "as §1"}, "PBMC [6]": {"system": "PBMC", "experiment": "Growth inhibition of human PBMC cells cocultured with irradiated HTLV-1 positive MT2 cells at 100 uM after 14 days", "format": "functional, cell-based", "summary_of_the_method": "as §1"}, "PBMC [7]": {"system": "PBMC", "experiment": "Growth inhibition of human PBMC cells cocultured with irradiated HTLV-1 positive MT2 cells at 250 uM after 14 days", "format": "functional, cell-based", "summary_of_the_method": "as §1"}, "PBMC [8]": {"system": "PBMC", "experiment": "Growth inhibition of human PBMC cells cocultured with irradiated HTLV-1 positive MT2 cells at 50 uM after 21 days", "format": "functional, cell-based", "summary_of_the_method": "as §1"}, "PBMC [9]": {"system": "PBMC", "experiment": "Growth inhibition of human PBMC cells cocultured with irradiated HTLV-1 positive MT2 cells at 100 uM after 21 days", "format": "functional, cell-based", "summary_of_the_method": "as §1"}, "PBMC [10]": {"system": "PBMC", "experiment": "Growth inhibition of human PBMC cells cocultured with irradiated HTLV-1 positive MT2 cells at 250 uM after 21 days", "format": "functional, cell-based", "summary_of_the_method": "as §1"}, "PBMC [11]": {"system": "PBMC", "experiment": "Inhibition of HTLV-1 integrase strand transfer activity in PBMC cells at 100 uM measured on day 21", "format": "cell-based", "conditions": "Human T-cell leukemia virus type I"}, "PBMC [12]": {"system": "PBMC", "experiment": "Inhibition of HTLV-1 integrase strand transfer activity in PBMC cells at 50 uM measured on day 21", "format": "cell-based", "conditions": "Human T-cell leukemia virus type I"}, "[13]": {"system": "Human T-cell leukemia virus type I", "experiment": "Antiviral activity against HTLV-1 infected in PBMC cells cocultured with irradiated HTLV-1 positive MT2 cells assessed as decrease in […] load by RT-PCR", "format": "functional, organism-based", "summary_of_the_method": "(§2)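 Donor PBMCs were cocultured 5:1 with 60 Gy-irradiated MT2 cells plus IL-2, with compound (DMSO) at 0, 50 or 100 μM, redosed at half concentration on days 4, 7 and 10. DNA was extracted on day 7. Real-time quantitative PCR for tax with albumin normalization used 250 ng DNA per reaction, in triplicate. The untreated load was set to 100 units.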"}, "[14]": {"system": "Human T-cell leukemia virus type I", "experiment": "Antiviral activity against HTLV-1 infected in PBMC cells cocultured with irradiated HTLV-1 positive MT2 cells assessed as decrease in […] load at 50 uM after 7 days by RT-PCR", "format": "functional, organism-based", "summary_of_the_method": "as §2"}, "[15]": {"system": "Human T-cell leukemia virus type I", "experiment": "Antiviral activity against HTLV-1 infected in PBMC cells cocultured with irradiated HTLV-1 positive MT2 cells assessed as decrease in […] load 100 uM after 7 days by RT-PCR", "format": "functional, organism-based", "summary_of_the_method": "as §2"}, "[16]": {"system": "Human T-cell leukemia virus type I", "experiment": "Inhibition of HTLV-1 integrase strand transfer activity at 2 uM", "summary_of_the_method": "(§3)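 Recombinant HTLV-1 integrase, expressed in E. coli BL21(DE3) and Ni-NTA purified. Donor was a 3′-recessed double-strand 54-bp HTLV-1 3′ LTR with synthetic target DNA, 1 pmol each oligonucleotide. Buffer: 25 mM HEPES pH 7.4, 10 mM β-mercaptoethanol, 10% glycerol, 7.5 mM MnCl₂. Incubated 60 min at 37°C. Products quantified by fluorescent PCR peak intensity, in triplicate; approximate IC50 by linear regression.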"}, "[17]": {"system": "Human T-cell leukemia virus type I", "experiment": "Inhibition of HTLV-1 integrase strand transfer activity at 5 uM", "summary_of_the_method": "as §3"}, "[18]": {"system": "Human T-cell leukemia virus type I", "experiment": "Inhibition of HTLV-1 integrase strand transfer activity at 10 uM", "summary_of_the_method": "as §3"}, "[19]": {"experiment": "Inhibition of HTLV-1 integrase strand transfer activity", "set-up": "species or system Human T-cell leukemia virus type I", "summary_of_the_method": "as §3"}},
  "note": "Calls of active or inactive are those of the source. The rule behind the calls is not given here.",
  "data": [
    {"molecule": "O=C(O)C(=O)CC(=O)c1cccn1Cc1ccc(F)cc1", "values": [
      {"measurement": "CC50", "setting": "[1]", "result": 520, "unit": "µM"},
      {"measurement": "inhibition", "setting": "PBMC [2]", "result": "Active"},
      {"measurement": "inhibition", "setting": "PBMC [3]", "result": "Active"},
      {"measurement": "inhibition", "setting": "PBMC [4]", "result": "Active"},
      {"measurement": "inhibition", "setting": "PBMC [5]", "result": "Active"},
      {"measurement": "inhibition", "setting": "PBMC [6]", "result": "Active"},
      {"measurement": "inhibition", "setting": "PBMC [7]", "result": "Active"},
      {"measurement": "inhibition", "setting": "PBMC [8]", "result": "Active"},
      {"measurement": "inhibition", "setting": "PBMC [9]", "result": "Active"},
      {"measurement": "inhibition", "setting": "PBMC [10]", "result": "Active"},
      {"measurement": "inhibition", "setting": "PBMC [11]", "result": "Active"},
      {"measurement": "inhibition", "setting": "PBMC [12]", "result": "Active"}
    ]},
    {"molecule": "O=C(O)c1ccc2ccc(/C=C/c3cc(O)c(O)c(O)c3)nc2c1O", "values": [
      {"measurement": "CC50", "setting": "[1]", "result": 10.7, "unit": "µM"}
    ]},
    {"molecule": "O=C(O)C(=O)CC(=O)c1cccc(Cc2ccccc2)c1", "values": [
      {"measurement": "CC50", "setting": "[1]", "result": 220, "unit": "µM"},
      {"measurement": "inhibition", "setting": "PBMC [2]", "result": "Active"},
      {"measurement": "inhibition", "setting": "PBMC [3]", "result": "Active"},
      {"measurement": "inhibition", "setting": "PBMC [4]", "result": "Active"},
      {"measurement": "inhibition", "setting": "PBMC [5]", "result": "Active"},
      {"measurement": "inhibition", "setting": "PBMC [6]", "result": "Active"},
      {"measurement": "inhibition", "setting": "PBMC [7]", "result": "Active"},
      {"measurement": "inhibition", "setting": "PBMC [8]", "result": "Active"},
      {"measurement": "inhibition", "setting": "PBMC [9]", "result": "Active"},
      {"measurement": "inhibition", "setting": "PBMC [10]", "result": "Active"},
      {"measurement": "Activity", "setting": "[13]", "result": "Active"},
      {"measurement": "Activity", "setting": "[14]", "result": "Active"},
      {"measurement": "Activity", "setting": "[15]", "result": "Active"}
    ]},
    {"molecule": "O=C(O)c1ccc2ccc(/C=C/c3ccc(O)c(O)c3)nc2c1O", "values": [
      {"measurement": "inhibition", "setting": "PBMC [2]", "result": "Active"},
      {"measurement": "inhibition", "setting": "PBMC [3]", "result": "Active"},
      {"measurement": "inhibition", "setting": "PBMC [4]", "result": "Active"},
      {"measurement": "inhibition", "setting": "PBMC [5]", "result": "Active"},
      {"measurement": "inhibition", "setting": "PBMC [6]", "result": "Active"},
      {"measurement": "inhibition", "setting": "PBMC [7]", "result": "Active"},
      {"measurement": "inhibition", "setting": "PBMC [8]", "result": "Active"},
      {"measurement": "inhibition", "setting": "PBMC [9]", "result": "Active"},
      {"measurement": "inhibition", "setting": "PBMC [10]", "result": "Active"},
      {"measurement": "Activity", "setting": "[13]", "result": "Active"},
      {"measurement": "Activity", "setting": "[14]", "result": "Active"},
      {"measurement": "Activity", "setting": "[15]", "result": "Active"}
    ]},
    {"molecule": "COc1cc(/C=C/c2ccc3ccc(C(=O)O)c(O)c3n2)cc(O)c1O", "values": [
      {"measurement": "inhibition", "setting": "[16]", "result": "Active"},
      {"measurement": "inhibition", "setting": "[17]", "result": "Active"},
      {"measurement": "inhibition", "setting": "[18]", "result": "Active"},
      {"measurement": "IC50", "setting": "[19]", "result": 5.2, "unit": "µM"},
      {"measurement": "inhibition", "setting": "PBMC [2]", "result": "Active"},
      {"measurement": "inhibition", "setting": "PBMC [3]", "result": "Active"},
      {"measurement": "inhibition", "setting": "PBMC [4]", "result": "Active"},
      {"measurement": "inhibition", "setting": "PBMC [5]", "result": "Active"},
      {"measurement": "inhibition", "setting": "PBMC [6]", "result": "Active"},
      {"measurement": "inhibition", "setting": "PBMC [7]", "result": "Active"},
      {"measurement": "inhibition", "setting": "PBMC [8]", "result": "Active"},
      {"measurement": "inhibition", "setting": "PBMC [9]", "result": "Active"},
      {"measurement": "inhibition", "setting": "PBMC [10]", "result": "Active"}
    ]},
    {"molecule": "COc1cc(/C=C/c2ccc3ccc(C(=O)O)c(O)c3n2)cc(OC)c1O", "values": [
      {"measurement": "inhibition", "setting": "[16]", "result": "Active"},
      {"measurement": "inhibition", "setting": "[17]", "result": "Active"},
      {"measurement": "inhibition", "setting": "[18]", "result": "Active"},
      {"measurement": "IC50", "setting": "[19]", "result": 7.2, "unit": "µM"},
      {"measurement": "inhibition", "setting": "PBMC [2]", "result": "Active"},
      {"measurement": "inhibition", "setting": "PBMC [3]", "result": "Active"},
      {"measurement": "inhibition", "setting": "PBMC [4]", "result": "Active"},
      {"measurement": "inhibition", "setting": "PBMC [5]", "result": "Active"},
      {"measurement": "inhibition", "setting": "PBMC [6]", "result": "Active"},
      {"measurement": "inhibition", "setting": "PBMC [7]", "result": "Active"},
      {"measurement": "inhibition", "setting": "PBMC [8]", "result": "Active"},
      {"measurement": "inhibition", "setting": "PBMC [9]", "result": "Active"},
      {"measurement": "inhibition", "setting": "PBMC [10]", "result": "Active"}
    ]}
  ]
}
